In brackets after ≈: the same amount, converted by molar mass. Activity calls are given as the source filed them. The calls are words filed in the database; no cut-off is given here.
Columns and labels:
Campylobacter jejuni [1] = assay: Antimicrobial activity against Campylobacter jejuni 700819 mutant 12 with cmeB mutation by agar dilution method; format: functional
Procedure, shortened: (§1)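 cmeB knockouts were made by biphasic natural transformation, using genomic DNA of 11168B (cmeB::kan) as donor. Transformants were selected on 30 μg/ml kanamycin and the insertion confirmed by PCR. The isogenic mutants were then MIC-tested by agar dilution on MH medium at 42°C under microaerobic conditions.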

Campylobacter jejuni [2] = assay: Antimicrobial activity against Campylobacter jejuni 700819 mutant 9 with cmeB mutation by agar dilution method; format: functional; procedure, shortened: as §1
Campylobacter jejuni [3] = assay: Effect on Campylobacter jejuni 700819 mutant colonization at 8 ug/ml; format: functional, organism-based
Procedure, shortened: (§2)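 Chickens colonized with C. jejuni were sampled by cloacal swabs. Serial dilutions were plated on selective MH agar with and without 8 μg/ml Ery and counted after 48 h at 42°C under microaerobic conditions, giving the Ery-nonsusceptible fraction per bird. Detection limit was about 100 CFU/g feces.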

Campylobacter jejuni [4] = assay: Antimicrobial activity against Campylobacter jejuni 700819 mutant 8 by agar dilution method; format: functional
Procedure, shortened: (§3)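 MIC by CLSI agar dilution. Campylobacter was grown on Mueller-Hinton medium at 42°C under microaerobic conditions. Ery-resistant mutants were selected either in vitro, by plating late-log antibiotic-free broth cultures on MH agar with 2, 4 or 8 μg/ml Ery for 2 days, or from tylosin-exposed chickens.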

Campylobacter jejuni [5] = assay: Antimicrobial activity against Campylobacter jejuni 700819 mutant 6/A2074G and cmeB mutation by agar dilution method; format: functional; procedure, shortened: as §1
Campylobacter jejuni [6] = assay: Antimicrobial activity against Campylobacter jejuni 700819 mutant 1 by agar dilution method; format: functional; procedure, shortened: as §3
Campylobacter jejuni [7] = assay: Antimicrobial activity against Campylobacter jejuni 700819 mutant 5 by agar dilution method; format: functional; procedure, shortened: as §3
Campylobacter coli [8] = assay: Antimicrobial activity against Campylobacter coli AW-II-37 by agar dilution method; format: functional; procedure, shortened: as §3
Campylobacter coli [9] = assay: Antimicrobial activity against Campylobacter coli MR32DE8-1 mutant by agar dilution method; format: functional; procedure, shortened: as §3
Campylobacter jejuni [10] = assay: Antimicrobial activity against Campylobacter jejuni 700819 mutant 11 with cmeB mutation by agar dilution method; format: functional; procedure, shortened: as §1
Campylobacter coli [11] = assay: Antimicrobial activity against Campylobacter coli AW-ll-35/AW-ll-37 mutant in chickens assessed as reduction in colonization; format: functional, organism-based
Procedure, shortened: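 Campylobacter-free broiler chickens were orally dosed with a mixed C. coli AW-II-35 + AW-II-37 culture (10⁷ CFU/bird). Five days later one group received tylosin in drinking water (0.53 g/liter, about 110 mg/kg/day) for 3 days; a parallel group was left untreated. Cloacal swabs were serially plated on selective MH, counted after 48 h at 42°C, and compared by t test on log₁₀ CFU/g feces (P<0.01).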

Campylobacter jejuni [12] = assay: Antimicrobial activity against Campylobacter jejuni S3BE4-1 mutant by agar dilution method; format: functional; procedure, shortened: as §3
Campylobacter jejuni [13] = assay: Antimicrobial activity against Campylobacter jejuni 700819 mutant 9 by agar dilution method; format: functional; procedure, shortened: as §3
Campylobacter coli [14] = assay: Antimicrobial activity against Campylobacter coli RN14BE8-1 mutant by agar dilution method; format: functional; procedure, shortened: as §3
Campylobacter jejuni [15] = assay: Antimicrobial activity against Campylobacter jejuni S3BE8-1 mutant by agar dilution method; format: functional; procedure, shortened: as §3
Campylobacter jejuni [16] = assay: Antimicrobial activity against Campylobacter jejuni 700819 mutant 3 with cmeB mutation by agar dilution method; format: functional; procedure, shortened: as §1
Campylobacter jejuni [17] = assay: Antimicrobial activity against Campylobacter jejuni S3BE2-2 mutant with cmeB mutation by agar dilution method; format: functional; procedure, shortened: as §1
Campylobacter jejuni [18] = assay: Antimicrobial activity against Campylobacter jejuni 700819 mutant 10 with cmeB mutation by agar dilution method; format: functional; procedure, shortened: as §1
Campylobacter coli [19] = assay: Antimicrobial activity against Campylobacter coli RN14BE8-2 mutant by agar dilution method; format: functional; procedure, shortened: as §3
Campylobacter jejuni [20] = assay: Antimicrobial activity against Campylobacter jejuni 700819 by agar dilution method; format: functional
Procedure, shortened: (§4)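 Erythromycin MIC by agar dilution per CLSI (formerly NCCLS). Strains were grown on Mueller-Hinton agar or in MH broth at 42°C under microaerobic conditions. MH media were supplemented with various amounts of Ery.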

Campylobacter coli [21] = assay: Antimicrobial activity against Campylobacter coli RN14BE4-2 mutant by agar dilution method; format: functional; procedure, shortened: as §3
Campylobacter jejuni [22] = assay: Antimicrobial activity against Campylobacter jejuni 700819 mutant 2 by agar dilution method; format: functional; procedure, shortened: as §3
Campylobacter coli [23] = assay: Antimicrobial activity against Campylobacter coli RN14BE4-2/A2074G and cmeB mutation by agar dilution method; format: functional; procedure, shortened: as §1
Campylobacter jejuni [24] = assay: Antimicrobial activity against Campylobacter jejuni 700819 mutant 7 by agar dilution method; format: functional; procedure, shortened: as §3
Campylobacter jejuni [25] = assay: Antimicrobial activity against Campylobacter jejuni 700819 mutant 8 with cmeB mutation by agar dilution method; format: functional; procedure, shortened: as §1
Campylobacter jejuni [26] = assay: Effect on Campylobacter jejuni S3B mutant colonization at 8 ug/ml; format: functional, organism-based; procedure, shortened: as §2
Campylobacter jejuni [27] = assay: Antimicrobial activity against Campylobacter jejuni 700819 mutant 4 by agar dilution method; format: functional; procedure, shortened: as §3
Campylobacter coli [28] = assay: Antimicrobial activity against Campylobacter coli MR32D by agar dilution method; format: functional; procedure, shortened: as §4
Campylobacter jejuni [29] = assay: Antimicrobial activity against Campylobacter jejuni S3BE2-2 mutant by agar dilution method; format: functional; procedure, shortened: as §3
Campylobacter jejuni [30] = assay: Antimicrobial activity against Campylobacter jejuni 700819 mutant 12 by agar dilution method; format: functional; procedure, shortened: as §3
Campylobacter jejuni [31] = assay: Antimicrobial activity against Campylobacter jejuni 700819 mutant 2 with cmeB mutation by agar dilution method; format: functional; procedure, shortened: as §1
Campylobacter jejuni [32] = assay: Antimicrobial activity against Campylobacter jejuni S3BE4-2 mutant by agar dilution method; format: functional; procedure, shortened: as §3
Campylobacter coli [33] = assay: Antimicrobial activity against Campylobacter coli AW-II-35 by agar dilution method; format: functional; procedure, shortened: as §3
Campylobacter jejuni [34] = assay: Antimicrobial activity against Campylobacter jejuni 700819 with cmeB mutation by agar dilution method; format: functional; procedure, shortened: as §1
Campylobacter jejuni [35] = assay: Antimicrobial activity against Campylobacter jejuni 700819 mutant 6 by agar dilution method; format: functional; procedure, shortened: as §3
Campylobacter jejuni [36] = assay: Antimicrobial activity against Campylobacter jejuni 700819 mutant 5/A2074G and cmeB mutation by agar dilution method; format: functional; procedure, shortened: as §1
Campylobacter jejuni [37] = assay: Antimicrobial activity against Campylobacter jejuni 700819 mutant 11 by agar dilution method; format: functional; procedure, shortened: as §3
Campylobacter jejuni [38] = assay: Antimicrobial activity against Campylobacter jejuni S3BE4-3 mutant by agar dilution method; format: functional; procedure, shortened: as §3
Campylobacter jejuni [39] = assay: Antimicrobial activity against Campylobacter jejuni 700819 mutant 7 with cmeB mutation by agar dilution method; format: functional; procedure, shortened: as §1
Campylobacter coli [40] = assay: Antimicrobial activity against Campylobacter coli RN14BE8-3 mutant by agar dilution method; format: functional; procedure, shortened: as §3
Campylobacter jejuni [41] = assay: Antimicrobial activity against Campylobacter jejuni S3B with cmeB mutation by agar dilution method; format: functional; procedure, shortened: as §1
Campylobacter coli [42] = assay: Antimicrobial activity against Campylobacter coli RN14BE4-3 mutant with cmeB mutation by agar dilution method; format: functional; procedure, shortened: as §1
Campylobacter jejuni [43] = assay: Antimicrobial activity against Campylobacter jejuni 700819 mutant 4/A2074G and cmeB mutation by agar dilution method; format: functional; procedure, shortened: as §1
Campylobacter jejuni [44] = assay: Antimicrobial activity against Campylobacter jejuni 700819 mutant 3 by agar dilution method; format: functional; procedure, shortened: as §3
Campylobacter coli [45] = assay: Antimicrobial activity against Campylobacter coli RN14B by agar dilution method; format: functional; procedure, shortened: as §4
Campylobacter coli [46] = assay: Antimicrobial activity against Campylobacter coli MR32DE4-1 mutant by agar dilution method; format: functional; procedure, shortened: as §3
Campylobacter jejuni [47] = assay: Antimicrobial activity against Campylobacter jejuni 700819 mutant 1 with cmeB mutation by agar dilution method; format: functional; procedure, shortened: as §1
Campylobacter coli [48] = assay: Antimicrobial activity against Campylobacter coli RN14B with cmeB mutation by agar dilution method; format: functional; procedure, shortened: as §1
Campylobacter jejuni [49] = assay: Antimicrobial activity against Campylobacter jejuni 700819 mutant 10 by agar dilution method; format: functional; procedure, shortened: as §3
Campylobacter jejuni [50] = assay: Antimicrobial activity against Campylobacter jejuni S3B by agar dilution method; format: functional; procedure, shortened: as §4
Campylobacter coli [51] = assay: Antimicrobial activity against Campylobacter coli RN14BE4-3 mutant by agar dilution method; format: functional; procedure, shortened: as §3

## CC[C@H]1OC(=O)[C@H](C)[C@@H](O[C@H]2C[C@@](C)(OC)[C@@H](O)[C@H](C)O2)[C@H](C)[C@@H](O[C@@H]2O[C@H](C)C[C@H](N(C)C)[C@H]2O)[C@](C)(O)C[C@@H](C)C(=O)[C@H](C)[C@@H](O)[C@]1(C)O [ERYTHROMYCIN]
Campylobacter jejuni [1]
  MIC: 0.25 µg/mL (≈ 0.341 µM)
Campylobacter jejuni [2]
  MIC: 0.25 µg/mL (≈ 0.341 µM)
Campylobacter jejuni [3]
  Activity: Active
Campylobacter jejuni [4]
  MIC: 16 µg/mL (≈ 21.8 µM)
Campylobacter jejuni [5]
  MIC: 32 µg/mL (≈ 43.6 µM)
Campylobacter jejuni [6]
  MIC: 8 µg/mL (≈ 10.9 µM)
Campylobacter jejuni [7]
  MIC: > 512 µg/mL
Campylobacter coli [8]
  MIC: 0.125 µg/mL (≈ 0.17 µM)
Campylobacter coli [9]
  MIC: 32 µg/mL (≈ 43.6 µM)
Campylobacter jejuni [10]
  MIC: 0.25 µg/mL (≈ 0.341 µM)
Campylobacter coli [11]
  Activity: Active
Campylobacter jejuni [12]
  MIC: 32 µg/mL (≈ 43.6 µM)
Campylobacter jejuni [13]
  MIC: 32 µg/mL (≈ 43.6 µM)
Campylobacter coli [14]
  MIC: 32 µg/mL (≈ 43.6 µM)
Campylobacter jejuni [15]
  MIC: 256 µg/mL (≈ 349 µM)
Campylobacter jejuni [16]
  MIC: 0.25 µg/mL (≈ 0.341 µM)
Campylobacter jejuni [17]
  MIC: 0.125 µg/mL (≈ 0.17 µM)
Campylobacter jejuni [18]
  MIC: 0.125 µg/mL (≈ 0.17 µM)
Campylobacter coli [19]
  MIC: 32 µg/mL (≈ 43.6 µM)
Campylobacter jejuni [20]
  MIC: 2 µg/mL (≈ 2.73 µM)
Campylobacter coli [21]
  MIC: 8 µg/mL (≈ 10.9 µM)
Campylobacter jejuni [22]
  MIC: 8 µg/mL (≈ 10.9 µM)
Campylobacter coli [23]
  MIC: 0.125 µg/mL (≈ 0.17 µM)
Campylobacter jejuni [24]
  MIC: 8 µg/mL (≈ 10.9 µM)
Campylobacter jejuni [25]
  MIC: 0.25 µg/mL (≈ 0.341 µM)
Campylobacter jejuni [26]
  Activity: Active
Campylobacter jejuni [27]
  MIC: > 512 µg/mL
Campylobacter coli [28]
  MIC: 2 µg/mL (≈ 2.73 µM)
Campylobacter jejuni [29]
  MIC: 256 µg/mL (≈ 349 µM)
Campylobacter jejuni [30]
  MIC: 8 µg/mL (≈ 10.9 µM)
Campylobacter jejuni [31]
  MIC: 0.125 µg/mL (≈ 0.17 µM)
Campylobacter jejuni [32]
  MIC: 32 µg/mL (≈ 43.6 µM)
Campylobacter coli [33]
  MIC: 0.125 µg/mL (≈ 0.17 µM)
Campylobacter jejuni [34]
  MIC: 0.125 µg/mL (≈ 0.17 µM)
Campylobacter jejuni [35]
  MIC: > 512 µg/mL
Campylobacter jejuni [36]
  MIC: 32 µg/mL (≈ 43.6 µM)
Campylobacter jejuni [37]
  MIC: 8 µg/mL (≈ 10.9 µM)
Campylobacter jejuni [38]
  MIC: 128 µg/mL (≈ 174 µM)
Campylobacter jejuni [39]
  MIC: 0.25 µg/mL (≈ 0.341 µM)
Campylobacter coli [40]
  MIC: 32 µg/mL (≈ 43.6 µM)
Campylobacter jejuni [41]
  MIC: 1 µg/mL (≈ 1.36 µM)
Campylobacter coli [42]
  MIC: 0.125 µg/mL (≈ 0.17 µM)
Campylobacter jejuni [43]
  MIC: 32 µg/mL (≈ 43.6 µM)
Campylobacter jejuni [44]
  MIC: 32 µg/mL (≈ 43.6 µM)
Campylobacter coli [45]
  MIC: 2 µg/mL (≈ 2.73 µM)
Campylobacter coli [46]
  MIC: 8 µg/mL (≈ 10.9 µM)
Campylobacter jejuni [47]
  MIC: 0.25 µg/mL (≈ 0.341 µM)
Campylobacter coli [48]
  MIC: 0.125 µg/mL (≈ 0.17 µM)
Campylobacter jejuni [49]
  MIC: 8 µg/mL (≈ 10.9 µM)
Campylobacter jejuni [50]
  MIC: 2 µg/mL (≈ 2.73 µM)
Campylobacter coli [51]
  MIC: 32 µg/mL (≈ 43.6 µM)

— ChEMBL document CHEMBL1145501, “Effect of macrolide usage on emergence of erythromycin-resistant Campylobacter isolates in chickens” (2007)
